According to ChEMBL document CHEMBL1177748, “Homo- and heptanor-sterols and tremulane sesquiterpenes from cultures of Phellinus igniarius” (2010):
Active and inactive are the calls of the source. The calls are words filed in the database; no cut-off is given here.

What was measured:
[1] = molecular target: T1, Tyrosine-protein phosphatase non-receptor type 1 (Homo sapiens) (UniProt P18031); assay: Inhibition of PTB1B at 10 uM
T1 sequence (whole entry): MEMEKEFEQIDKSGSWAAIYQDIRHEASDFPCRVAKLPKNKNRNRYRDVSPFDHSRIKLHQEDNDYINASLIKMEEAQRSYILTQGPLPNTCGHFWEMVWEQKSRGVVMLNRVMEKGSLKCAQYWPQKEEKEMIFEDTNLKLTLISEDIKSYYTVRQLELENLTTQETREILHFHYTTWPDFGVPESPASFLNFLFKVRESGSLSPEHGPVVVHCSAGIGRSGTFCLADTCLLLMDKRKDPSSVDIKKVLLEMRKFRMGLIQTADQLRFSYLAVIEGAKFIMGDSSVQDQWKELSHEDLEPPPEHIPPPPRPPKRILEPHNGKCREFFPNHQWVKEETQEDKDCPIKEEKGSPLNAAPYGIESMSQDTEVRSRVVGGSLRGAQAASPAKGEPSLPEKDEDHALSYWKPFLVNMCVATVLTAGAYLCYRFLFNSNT

[2] = tested on: Thoracic aorta; assay: Vasodilating activity in Langendorff-perfused Sprague-Dawley rat thoracic aorta assessed as relaxation of phenylephrine-induced vasoconstriction at 10 uM relative to untreated control; format: functional; set-up: scale not given: the % may be the effect or the level left
How it was run: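 Thoracic aortic rings were taken from Langendorff-perfused Sprague-Dawley rats weighing 200 ± 20 g. Rings were precontracted with phenylephrine, and isotonic tension was recorded. Compounds were tested at 10^-5 M. The relaxing rate was expressed as a percentage relative to the blank control.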

[3] = tested on: Liver microsomes; assay: Antioxidant activity against Fe2+-cystine induced lipid peroxidation in rat liver microsomes at 10 uM; format: functional; conditions: Microsome
[4] = tested on: PC-12; assay: Neuroprotective activity against glutamate-induced neurotoxicity in rat PC12 cells at 10 uM; format: functional, cell-based
[5] = tested on: Human immunodeficiency virus 1; assay: Antiviral activity against HIV1 assessed as inhibition of viral replication at 10 uM; format: functional, organism-based
[6] = organism: Rattus norvegicus; assay: Inhibition of platelet-activating factor-induced beta-glucuronidase release in rat PMNC at 10 uM; format: functional

With `C[C@H]1CC[C@H](CO)[C@H](CO)C2=C[C@](C)(CO)C[C@H]21` the inhibition [1] was “inactive”, the Activity [2] was 35.7% and the inhibition [3] was “inactive”. The inhibition [4] was “inactive”, the inhibition [5] was “inactive” and the inhibition [6] was “inactive”.

With `C[C@H]1CCC2=C(COC2=O)[C@@]2(O)CC(C)(C)C[C@@H]12` the inhibition [1] was “inactive”, the Activity [2] was 46.6% and the inhibition [3] was “inactive”. The inhibition [4] was “inactive”, the inhibition [5] was “inactive” and the inhibition [6] was “inactive”.

`C[C@H]1CC[C@H](CO)[C@H](CO)C2=C[C@@](C)(CO)C[C@H]21` was tested, and the inhibition [1] was “inactive”, the Activity [2] was 45.4% and the inhibition [3] was “inactive”. The inhibition [4] was “inactive”, the inhibition [5] was “inactive” and the inhibition [6] was “inactive”.

For `COc1ccc(CCN(C)CCCC(C#N)(c2ccc(OC)c(OC)c2)C(C)C)cc1OC` (stereo not given) [VERAPAMIL], the Activity [2] was 83.3%.

In the case of `CC1(C)OCC2=CC[C@H]3C(C)(C)[C@@H](O)CC[C@]3(C)[C@H]2CO1`, the inhibition [1] is reported as “inactive”, the Activity [2] is reported as 32.1% and the inhibition [3] is reported as “inactive”. The inhibition [4] was “inactive”, the inhibition [5] was “inactive” and the inhibition [6] was “inactive”.
